The list is not random: actives were taken first. Their share in the collection is about 2.2%.
MT stabilize HCS – microtubule stabilizers in HeLa cells, primary screen, imaging, high-content imaging; % tubulin-high responders, % at 10 µM; hit rate 0.83% among 200,000; HeLa tubulin immunostaining HCS, 24 h; share of cells brighter than vehicle mean+2SD;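 active means plate Z-score above 3 for both tubulin-high and condensed-nucleus cell shares, with cell loss under 80%, at 10 µM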;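 further: anti alpha tubulin signal scored within the nucleus-defined area of each cell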
Ba/F3 V617F tox – reduced viability of JAK2V617F-dependent Ba/F3 cells, primary screen, JAK2V617F inhibitor project, cell-based, Ba/F3 EpoR-JAK2V617F, luminescence; hit rate 1.1% among 220,000; AID 1446, 2008; ATP luminescence; inhibition, % at 5.6 µM;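 active means inhibition above the campaign mean plus 3 SD over all tested compounds, cut at about 24% in these data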;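 further: cytokine-independent growth of Ba/F3 cells driven by EpoR plus mutant JAK2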
BaF3 tox – parental Ba/F3 cell viability inhibition, counter-screen for JAK2V617F inhibitor project, murine pro-B, CellTiter-Glo luminescence; CellTiter-Glo ATP luminescence; inhibition, % at 5.6 µM; hit rate 1.1% among 220,000; AID 1486, 2009;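 active means inhibition above a per-campaign cutoff, the mean inhibition of all tested compounds plus 3 SD, cut at about 27% in these data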
APP transl inh – inhibitors of APP translation via 5'UTR reporter, primary screen, APP 5'UTR luciferase, SH-SY5Y cells | SH-SY5Y APP 5'UTR-luciferase reporter, luminescence | inhibition, % at 2 µM | hit rate 0.82% among 190,000 | AID 1285, 2008;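 active means inhibition above a set limit, derived from the sample mean plus 3 SD, cut at about 45% in these data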
bCat nuc transl – modulators of beta-catenin nuclear translocation, primary screen, imaging, HeLa cells, immunofluorescence, high-content; nuclear translocation activity, % at 5 µM; hit rate 0.3% among 190,000;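 active means nuclear translocation activity above 50% at 5 µM, with a well cell count of 50 or more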;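 further: per-cell ratio of nuclear to cytoplasmic median beta-catenin stain intensity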
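System: HeLa cells, endogenous beta-catenin; compound dosing: 5 µM primary single dose, 0.1% DMSO, 0.02–20 µM confirmation series; incubation: 24 h compound exposure at 37°C, 5% CO2; signal: beta-catenin immunofluorescence imaging with DAPI; evaluation: % activation, nuclear-to-cytoplasmic median beta-catenin signal ratio per cell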
IEC-6 cytotox – cytotoxicity in IEC-6 intestinal epithelial cells, primary screen, cytotoxicity control for KLF5 inhibitor project, cell-based, luminescence; inhibition, % at 5 µM; IEC-6 cytotoxicity, luminescence viability; hit rate 0.78% among 290,000; AID 1825, 2009; in the data active means inhibition above about 22%
A number is an active result; n = inactive; x = no result shown.

SMILES	MT stabilize HCS	Ba/F3 V617F tox	BaF3 tox	APP transl inh	bCat nuc transl	IEC-6 cytotox
COc1cc(/C=C2/SC(=Nc3ccc(O)cc3)NC2=O)ccc1O	x	75.2	72.5	x	n	n
Cc1ccc(Cn2ccc(NC(=O)CCSc3nc(-c4ccco4)cc(C(F)(F)F)n3)n2)cc1	35.7	n	n	n	n	n
Cc1cc(C)c(S(=O)(=O)N2CCCC(C(=O)NC3CCCC3)C2)c(C)c1 (centres undefined)	x	x	x	x	x	n
O=C(CNC(=O)c1cccs1)N=Nc1c(O)[nH]c2ccc([N+](=O)[O-])cc12	x	x	x	x	x	n
CCn1c(SC)nnc1-c1sc2cc(Cl)ccc2c1Cl	n	n	40	n	x	n
CC1CCCC(NCC(O)COC(c2ccc(F)cc2)c2ccc(F)cc2)C1C (centres undefined)	n	n	47	n	n	n
C=CCn1c(SCc2cc(C(C)=O)ccc2OCC)nc2ccccc2c1=O	18	84	79	93	98	34
O=C(Nc1ccc(Cl)cn1)c1ccccc1[N+](=O)[O-]	23	n	n	n	n	n
COC(=O)Nc1nc2ccc(-c3n[nH]c(=O)c4ccccc34)cc2[nH]1	n	n	n	55.1	n	n
Cc1ccc(S(=O)(=O)N/N=C\c2ccccc2OCc2ccccc2)cc1	25	n	n	n	x	n
Cc1cc(NC(=O)c2cccc(S(=O)(=O)N3CCCCC3)c2)no1	x	x	x	x	x	n
COc1cccc(CNC(=O)Cn2ccc3cc(S(=O)(=O)N4CCCCCC4)ccc32)c1	x	x	x	x	x	n
COc1ccc(/C=N/NC(N)=S)cc1OC(=O)c1cccc2ccccc12	35	n	n	n	x	n
Cc1ccc(Cl)cc1N1CCN(C(=O)c2cn(C)c(=O)c3c2c2ccccc2n3C)CC1	n	n	n	n	139	n
S=C(NCCc1ccccc1)Nc1cccc2cnccc12	n	n	42	n	n	n
CC(C)(C)n1ncc2c(=O)n(CC(=O)NCc3ccc(F)cc3)cnc21	47	n	n	n	n	n
CN1CCN(Cc2nc3ccccc3c(=O)n2Cc2nc(-c3ccc4ccccc4c3)cs2)CC1	n	101.8	n	n	n	n
CCc1cccc(CC)c1NC(=S)N(CCN(C)C)C(C)c1cccnc1 (centres undefined)	n	n	n	n	n	n
COc1ccccc1CNC(=O)[C@H](NC(=O)C1CCN(C(=O)[C@@H](N)CCSC)CC1)C(C)C	x	x	x	x	x	n
O=S(=O)(NCc1nnc2c(C(F)(F)F)cc(Cl)cn12)c1ccccc1	x	x	x	x	x	n
O=C(N/N=C/c1cc(Cl)ccc1O)C(=O)Nc1ccccc1OC(F)(F)C(F)F	n	n	n	60	n	n
C/C(=N\NC(=O)c1ccc(Br)o1)c1cc2c(cc1NC(=O)CCC(=O)O)OCO2	x	x	x	x	x	n
O=C(CCN1C(=O)c2ccccc2C1=O)OCN1C(=O)c2ccccc2C1=O	n	n	n	n	x	n
O=C(Nc1nc2ccc(C(=O)N3CCCCC3)cc2s1)C1CCCCC1	16	n	n	n	n	n
Cn1ncc(Cl)c1C(=O)Nc1nc2ccc(Cl)cc2s1	n	n	37	n	n	n
SMILES	MT stabilize HCS	Ba/F3 V617F tox	BaF3 tox	APP transl inh	bCat nuc transl	IEC-6 cytotox
CC(C)(C)NC(=O)NC(=O)CSc1nnc(COc2ccccc2Cl)o1	n	n	n	n	n	n
CC(=O)/C(C[N+]1(C)CCCCC1)=N\O	n	n	n	n	x	n
Cc1sc2ncnc(Nc3ccccc3)c2c1C	n	n	n	x	n	n
O=C1NC(=S)S/C1=C\C=C\c1ccc([N+](=O)[O-])o1	x	31	n	x	n	n
COCCN(CC(=O)NC1CCCCC1)C(=O)/C=C/C(=O)c1ccc(OC)cc1O	n	n	n	93	n	n
C[N+]1(CC(=O)OC2CCCCCCCCCCC2)CCCC1	n	73	72	n	x	n
CC1CCN(S(=O)(=O)N2CCN(C(=O)c3ccc4c(c3)OCO4)CC2)CC1	x	x	x	x	x	n
CCOc1ccc(Br)cc1/C(C)=N\NC1=NCCN1	34.6	n	n	n	81.5	n
CCOCCCNC(=O)c1cc2sc(Cl)cc2n1CC	14.2	n	n	n	x	n
CCN(CC)c1ccc(/C=N/Nc2nc(C)cc(=O)[nH]2)c(O)c1	n	n	n	85.1	n	n
COc1ccc(C(=O)C2CCN(C(=S)NCCc3ccc(OC)c(OC)c3)CC2)cc1	n	n	n	n	n	n

Compound activity deposited in PubChem by several laboratories.
